Results: article PMC3711763 (The Journal of neuroscience : the official journal of the …, 2013)
Where two headings read alike, the source gives them in different places.

Experiments:
[1] = test system: impulsive action in the 5-CSRT task; conditions: cited from earlier work
male Sprague Dawley rats [2] = assay: spontaneous locomotor activity; assay type: in vivo, rat; conditions: i.p.
male Sprague Dawley rats [3] = assay: 1-choice serial reaction time; assay type: in vivo, rat; conditions: i.p.; for % Accuracy / % Omissions / Latency to start / Response latency / Time to finish: mean ± SEM; for number of reinforcers earned (combination study) / premature responses (combination study): alone or combined
Procedure, shortened: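 Male Sprague Dawley rats (225–325 g) were housed two per cage and food-restricted to 90% of free-feeding weight. They were trained until stable: >80% accuracy and <20% omissions for five consecutive sessions at the final stage (0.5 s stimulus, 5 s limited hold, 5 s ITI), with <15% variability. Test compound or saline vehicle was given i.p. 15 min pre-session. Data were analysed by one-way repeated-measures ANOVA with Dunnett's test versus saline.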

5-HT2AR = 5-HT2AR (Homo sapiens, UniProt P28223); assay: intracellular calcium release in 5-HT2AR–CHO cells; assay type: cell-based; conditions: for Cai2+ release, peptide alone, in 5-HT2AR–CHO cells: 15 min, peptide alone (data not shown); for effect on 5-HT-mediated Cai2+ release in 5-HT2AR–CHO cells: 15 min preincubation, 10 nM 5-HT
5-HT2AR, sequence (P28223 whole entry): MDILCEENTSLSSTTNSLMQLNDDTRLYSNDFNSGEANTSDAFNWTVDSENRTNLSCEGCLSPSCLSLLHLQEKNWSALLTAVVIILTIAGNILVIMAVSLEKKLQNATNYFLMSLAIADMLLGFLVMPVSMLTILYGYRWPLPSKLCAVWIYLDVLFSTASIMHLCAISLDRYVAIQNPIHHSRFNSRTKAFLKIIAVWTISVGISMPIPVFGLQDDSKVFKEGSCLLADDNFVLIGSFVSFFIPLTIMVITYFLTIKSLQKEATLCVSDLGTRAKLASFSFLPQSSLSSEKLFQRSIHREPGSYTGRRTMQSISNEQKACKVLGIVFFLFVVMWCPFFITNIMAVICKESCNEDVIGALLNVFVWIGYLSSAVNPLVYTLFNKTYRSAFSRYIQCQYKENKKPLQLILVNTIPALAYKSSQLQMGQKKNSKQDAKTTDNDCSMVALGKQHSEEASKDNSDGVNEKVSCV

5-HT2CR = conditions: for Cai2+ release, peptide alone (unstimulated): no agonist, fluorescence; for effect on 5-HT-evoked Cai2+ release: ANOVA main effect
circular dichroism = assay type: physicochemical; conditions: in water; 3L4F 300 μM, 3L4F-F1 100 and 300 μM; three independent trials
[4] = test system: 5-HT2CR and PTEN protein expression, 5-HT2CR–CHO cells; assay: Western blot of protein expression in 5-HT2CR–CHO cells; assay type: cell-based, human 5-HT2CR; CHO cells; conditions: 1 pM, 15 min preincubation
Procedure, shortened: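 Cells were rinsed in ice-cold Krebs' solution, pelleted, and homogenized in HEPES/EDTA/EGTA/DTT buffer containing protease and phosphatase inhibitors. The membrane pellet from differential centrifugation was resuspended in buffer with 400 mM NaCl and 0.5% NP-40. Protein was quantified by BCA, reduced and heated at 70°C for 20 min, run on 4–12% Bis-Tris SDS-PAGE and transferred to PVDF. Blots were probed with primary antibody overnight and secondary for 45 min, then read by infrared imaging.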

[5] = test system: 5-HT2CR–PTEN complex in VTA; assay: co-IP of 5-HT2CR–PTEN complex in rat VTA after systemic administration; assay type: in vivo; conditions: 10 μmol/kg, i.p., killed 5 min later, relative to vehicle (saline)
[6] = TAT–3L4F 0.1 μmol/kg, WAY163909 1 mg/kg, alone or combined
[7] = TAT–3L4F 0.1 μmol/kg, WAY163909 1 mg/kg, alone or combined, p < 0.05
[8] = 0.5 and 1 mg/kg, versus saline, p < 0.05
[9] = TAT–3L4F 0.3 μmol/kg, WAY163909 0.1 mg/kg, versus saline
[10] = WAY163909 0.1 mg/kg, combination study
[11] = 15 min preincubation, Calcium 4 dye
[12] = 15 min preincubation, 1 nM 5-HT
[13] = 1 μmol/kg, versus saline, p < 0.05
[14] = TAT–3L4F 0.3 μmol/kg, combination study

Compound: Cc1cc2c(cc1Cl)N(C(=O)Nc1ccc(Oc3cccnc3C)nc1)CC2.Cl.Cl [SB242084, 6-chloro-5-methyl-1-((2-(2-methylpyrid-3-yloxy)pyrid-5-yl)carbamoyl)indoline dihydrochloride]
- impulsive action by premature responses in the 5-CSRT task ([1]; ref Winstanley et al., 2004b, Fletcher et al., 2007): increase impulsive action

Compound: c1cc2c3c(c1)[C@H]1CCC[C@H]1N3CCNC2 [WAY163909, (7bR, 10aR)-1,2,3,4,8,9,10,10a-octa-hydro-7bH-cyclopenta-(b)(1,4)diazepino (6,7,1hi)indole]
- impulsive action by premature responses in the 5-CSRT task ([1]; ref Navarra et al., 2008): potently suppress
- total vertical activity, 70 min (combination study) (male Sprague Dawley rats [2]; [6]): No main effect of treatment was observed for vertical activity
- vertical activity, 5-min bins (combination study) (male Sprague Dawley rats [2]; [6]): No main effect of treatment
- central ambulation, 5-min bins (combination study) (male Sprague Dawley rats [2]; [7]): significantly reduced central ambulation versus saline at 10 min
- peripheral ambulation, 5-min bins (combination study) (male Sprague Dawley rats [2]; [7]): significantly reduced peripheral ambulation versus saline at 5 and 10 min
- total central ambulation, 70 min (combination study) (male Sprague Dawley rats [2]; [7]): but not either ligand alone
- total horizontal ambulation, 70 min (combination study) (male Sprague Dawley rats [2]; TAT–3L4F 0.1 μmol/kg, WAY163909 1 mg/kg, alone or combined, versus saline): neither ligands tested alone at chosen doses altered total horizontal ambulation
- % Accuracy (male Sprague Dawley rats [3]; 0.05 mg/kg): 100.52 ± 0.4%
- % Omissions (male Sprague Dawley rats [3]; 0.05 mg/kg): 6.23 ± 1.1%
- Latency to start (male Sprague Dawley rats [3]; 0.05 mg/kg): 0.69 ± 0.2 s
- Response latency (male Sprague Dawley rats [3]; 0.05 mg/kg): 2.75 ± 0.4 s
- Time to finish (male Sprague Dawley rats [3]; 0.05 mg/kg): 933.62 ± 29.4 s
- % Accuracy (male Sprague Dawley rats [3]; 0.1 mg/kg, dose-response study): 100.72 ± 0.5%
- % Omissions (male Sprague Dawley rats [3]; 0.1 mg/kg, dose-response study): 5.40 ± 0.9%
- Latency to start (male Sprague Dawley rats [3]; 0.1 mg/kg, dose-response study): 1.13 ± 0.2 s
- Response latency (male Sprague Dawley rats [3]; 0.1 mg/kg, dose-response study): 2.57 ± 0.2 s
- Time to finish (male Sprague Dawley rats [3]; 0.1 mg/kg, dose-response study): 923.55 ± 16.5 s
- % Accuracy (male Sprague Dawley rats [3]; 0.2 mg/kg): 100.15 ± 0.7%
- % Omissions (male Sprague Dawley rats [3]; 0.2 mg/kg): 6.26 ± 1.6%
- Latency to start (male Sprague Dawley rats [3]; 0.2 mg/kg): 0.85 ± 0.2 s
- Response latency (male Sprague Dawley rats [3]; 0.2 mg/kg): 2.84 ± 0.4 s
- Time to finish (male Sprague Dawley rats [3]; 0.2 mg/kg): 941.12 ± 34.9 s
- % Accuracy (male Sprague Dawley rats [3]; 0.5 mg/kg): 100.61 ± 0.4%
- % Omissions (male Sprague Dawley rats [3]; 0.5 mg/kg): 5.85 ± 0.9%
- Latency to start (male Sprague Dawley rats [3]; 0.5 mg/kg): 0.62 ± 0.1 s
- Response latency (male Sprague Dawley rats [3]; 0.5 mg/kg): 2.54 ± 0.2 s
- Time to finish (male Sprague Dawley rats [3]; 0.5 mg/kg): 926.23 ± 17.3 s
- % Accuracy (male Sprague Dawley rats [3]; 1 mg/kg): 101.48 ± 0.6%
- % Omissions (male Sprague Dawley rats [3]; 1 mg/kg): 8.94 ± 0.7%
- Latency to start (male Sprague Dawley rats [3]; 1 mg/kg): 1.11 ± 0.2 s
- Response latency (male Sprague Dawley rats [3]; 1 mg/kg): 3.06 ± 0.4 s
- Time to finish (male Sprague Dawley rats [3]; 1 mg/kg): 981.14 ± 33.7 s
- number of reinforcers earned (male Sprague Dawley rats [3]; [8]): increased the number of reinforcers earned versus saline
- premature responses (male Sprague Dawley rats [3]; [8]): decreased premature responses versus saline
- number of reinforcers earned (combination study) (male Sprague Dawley rats [3]; [9]): Neither 0.3 μmol/kg TAT–3L4F nor 0.1 mg/kg WAY163909 alone altered the number of reinforcers earned versus saline
- premature responses (combination study) (male Sprague Dawley rats [3]; [9]): Neither 0.3 μmol/kg TAT–3L4F nor 0.1 mg/kg WAY163909 alone altered premature responses
- % Accuracy (male Sprague Dawley rats [3]; [10]): 100.21 ± 0.8%
- % Omissions (male Sprague Dawley rats [3]; [10]): 5.45 ± 1.0%
- Latency to start (male Sprague Dawley rats [3]; [10]): 1.11 ± 0.3 s
- Response latency (male Sprague Dawley rats [3]; [10]): 2.83 ± 0.5 s
- Time to finish (male Sprague Dawley rats [3]; [10]): 948.78 ± 37.7 s
- additional measures of task performance (male Sprague Dawley rats [3]; accuracy, motivation, motility indices): did not alter additional measures of task performance, including accuracy, motivation, or motility indices

Compound: Ac-PNQDQNAR-NH2 [3L4F-F1]
- Cai2+ release, peptide alone, in 5-HT2AR–CHO cells (5-HT2AR): did not induce Cai2+ release
- effect on 5-HT-mediated Cai2+ release in 5-HT2AR–CHO cells (5-HT2AR): did not induce Cai2+ release or alter Cai2+ release evoked by 10 nM 5-HT
- Cai2+ release, peptide alone (unstimulated) (5-HT2CR; [11]): did not induce Cai2+ release
- concentrations that significantly increased Cai2+ release versus 1 nM 5-HT (5-HT2CR; 15 min preincubation, 1 nM 5-HT, Calcium 4 dye, FlexStation3, p < 0.05): 10 ^−13 to 10 ^−9 M
- CD signal at 222 nm (circular dichroism): shallow inflection point at 222 nm
- α-helix content by CD (circular dichroism): 10–30%

Compound: Ac-PNQDQNARRRKKKERR-NH2 [3L4F]
- membrane protein expression levels of 5-HT2CR or PTEN [4]: unchanged
- Cai2+ release, peptide alone, in 5-HT2AR–CHO cells (5-HT2AR): nor did it alter Cai2+ release when tested alone
- effect on 5-HT-mediated Cai2+ release in 5-HT2AR–CHO cells (5-HT2AR): did not potentiate 5-HT-mediated (10 nM) Cai2+ release
- cellular entry without TAT conjugation (5-HT2CR): TAT conjugation is not necessary for cellular entry
- Emax of 5-HT-evoked Cai2+ release in presence of peptide (5-HT2CR; 1 pM peptide, 15 min, 5-HT concentration response, p < 0.05): 120.7 % of maximal response for 5-HT
- Cai2+ release, peptide alone (unstimulated) (5-HT2CR; [11]): did not alter unstimulated Cai2+ release
- CD signal at 222 nm (circular dichroism): clear inflection point at 222 nm
- α-helix content by CD (circular dichroism): < 50%

Compound: Ac-QNARRRKK-NH2 [3L4F-F2]
- Cai2+ release, peptide alone, in 5-HT2AR–CHO cells (5-HT2AR): did not induce Cai2+ release
- effect on 5-HT-mediated Cai2+ release in 5-HT2AR–CHO cells (5-HT2AR): did not induce Cai2+ release or alter Cai2+ release evoked by 10 nM 5-HT
- Cai2+ release, peptide alone (unstimulated) (5-HT2CR; [11]): did not induce Cai2+ release
- effect on 5-HT-evoked Cai2+ release (5-HT2CR; [12]): No main effect

Compound: Ac-RRKKKERR-NH2 [3L4F-F3]
- Cai2+ release, peptide alone, in 5-HT2AR–CHO cells (5-HT2AR): did not induce Cai2+ release
- effect on 5-HT-mediated Cai2+ release in 5-HT2AR–CHO cells (5-HT2AR): did not induce Cai2+ release or alter Cai2+ release evoked by 10 nM 5-HT
- Cai2+ release, peptide alone (unstimulated) (5-HT2CR; [11]): did not induce Cai2+ release
- effect on 5-HT-evoked Cai2+ release (5-HT2CR; [12]): No main effect

Compound: Ac-YGRKKRRQRRRPNPDQKPRRKKKEKR-NH2 [rat TAT–3L4F]
- effect across multiple activity measures (male Sprague Dawley rats [2]; 0.1 μmol/kg, alone): ineffective across multiple activity measures
- horizontal ambulation, 5-min bins (male Sprague Dawley rats [2]; 1 μmol/kg, 15 min before test, versus saline, p < 0.05): significantly reduced horizontal ambulation versus saline at 5, 10, and 15 min
- total horizontal ambulation, 70 min (male Sprague Dawley rats [2]; [13]): significantly reduced total horizontal ambulation versus saline
- total peripheral ambulation, 70 min (male Sprague Dawley rats [2]; [13]): significantly reduced peripheral ambulation versus saline
- central ambulation, 5-min bins (male Sprague Dawley rats [2]; 0.1 or 1 μmol/kg): No main effect of treatment
- vertical activity, 5-min bins (male Sprague Dawley rats [2]; 0.1 or 1 μmol/kg): No main effect of treatment
- total vertical activity, 70 min (combination study) (male Sprague Dawley rats [2]; [6]): No main effect of treatment was observed for vertical activity
- vertical activity, 5-min bins (combination study) (male Sprague Dawley rats [2]; [6]): No main effect of treatment
- total central ambulation, 70 min (combination study) (male Sprague Dawley rats [2]; [7]): but not either ligand alone
- number of reinforcers earned (combination study) (male Sprague Dawley rats [3]; [9]): Neither 0.3 μmol/kg TAT–3L4F nor 0.1 mg/kg WAY163909 alone altered the number of reinforcers earned versus saline
- premature responses (combination study) (male Sprague Dawley rats [3]; [9]): Neither 0.3 μmol/kg TAT–3L4F nor 0.1 mg/kg WAY163909 alone altered premature responses
- % Accuracy (male Sprague Dawley rats [3]; [14]): 98.69 ± 0.6%
- % Omissions (male Sprague Dawley rats [3]; [14]): 4.77 ± 1.0%
- Latency to start (male Sprague Dawley rats [3]; [14]): 1.00 ± 0.6 s
- Response latency (male Sprague Dawley rats [3]; [14]): 2.19 ± 0.2 s
- Time to finish (male Sprague Dawley rats [3]; [14]): 875.10 ± 15.3 s
- intensity of PTEN immunoreactive band after IP for 5-HT2CR, VTA [5]: attenuated relative to vehicle (saline) treatment
